Assay results reported in ChEMBL document CHEMBL1142987, “Cinnamoyl compounds as simple molecules that inhibit p300 histone acetyltransferase” (J Med Chem, 2007).
Values belong to the molecule of their own block, whether it stands above or below them. Active and inactive are the calls of the source. The calls are words filed in the database; no cut-off is given here.

Columns and labels:
[1] = biological target: Histone acetyltransferase KAT2A (Homo sapiens) (UniProt Q92830); assay: Activity of GST-GCN5 assessed as HAT activity at 5 uM
Procedure, shortened: (§1)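 The same in vitro HAT assay was run with equal molar amounts of p300, PCAF and GCN5, each with a test compound at 5 or 21 µM. Acetylation was quantified by densitometry and expressed as percent variation from the DMSO-treated sample. Values are the mean of three independent experiments ± standard error.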

[2] = test system: HeLa; assay: Cytotoxicity in HeLa cells expressing H2B-EYFP above 20 uM; assay type: functional, cell-based; conditions: Homo sapiens, in the assay text read “above 40 uM” for “above 20 uM”
Procedure, shortened: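 Cell toxicity in compound-treated H2B-EYFP HeLa cells was scored as decreased H2B-EYFP fluorescence.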

[3] = biological target: T1, Histone acetyltransferase p300 (Homo sapiens, UniProt Q09472); assay: Inhibition of GST-p300 HAT assessed as histone acetylation
Procedure, shortened: (§2)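 Recombinant histones H1, H2A, H2B, H3 and H4 were acetylated in vitro by the p300 HAT domain. Acetylated histones were detected by gel autoradiography, with Coomassie staining for total histone. IC50 was taken from densitometric dose–response curves, as the mean of at least three separate experiments.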

[4] = biological target: T1, Histone acetyltransferase p300; assay: Activity of GST-p300 HAT assessed as HAT activity at 5 uM; procedure, shortened: as §1
[5] = test system: HeLa; assay: Reduction of acetylation in HeLa cells expressing H2B-EYFP at 20 uM; assay type: functional, Homo sapiens; parameters: scale not given: the % may be the effect or the level left
Procedure, shortened: (§3)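 HeLa cells stably expressing H2B-EYFP were grown in 10% FCS-DMEM and treated with 20 or 40 µM compound or DMSO. Cells were then immunostained for acetyl-H3. Mean anti-acetyl-H3 fluorescence was normalized to H2B-EYFP fluorescence in the same cells and expressed as percent inhibition versus DMSO. Each of three independent experiments analyzed 150 cells; mean and standard error are reported.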

[6] = test system: HeLa; assay: Reduction of acetylation in HeLa cells expressing H2B-EYFP at 40 uM; assay type: functional, Homo sapiens; parameters: scale not given: the % may be the effect or the level left; procedure, shortened: as §3
[7] = biological target: T1, Histone acetyltransferase p300; assay: Inhibition of full length GST-p300 expressed in Sf9 cells assessed as histone acetylation
[8] = biological target: T1, Histone acetyltransferase p300; assay: Inhibition of GST-p300 HAT expressed in bacteria assessed as histone acetylation
Procedure, shortened: as §2, with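 “domain. Compounds were tested at 25–400 µM, or from 0.19 µM for one compound.” for “domain.”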

[9] = test system: HeLa; assay: Acetylation of H3 in HeLa cells expressing H2B-EYFP upto 200 uM; assay type: functional, cell-based; conditions: Homo sapiens
Procedure, shortened: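 H2B-EYFP HeLa cells in 10% FCS-DMEM were treated with various compound concentrations up to 200 µM, then immunostained with anti-acetyl-H3 antibodies. H2B-EYFP fluorescence served as an internal control for protein expression.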

[10] = biological target: T1, Histone acetyltransferase p300; assay: Activity of GST-p300 HAT assessed as HAT activity at 21 uM; procedure, shortened: as §1
[11] = biological target: Histone acetyltransferase KAT2A (Homo sapiens) (UniProt Q92830); assay: Activity of GST-GCN5 assessed as HAT activity at 21 uM; procedure, shortened: as §1
[12] = biological target: Histone acetyltransferase KAT2B (Homo sapiens) (UniProt Q92831); assay: Activity of GST-PCAF assessed as HAT activity at 21 uM; procedure, shortened: as §1
Histone acetyltransferase KAT2B (Homo sapiens), sequence (Q92831 whole entry, looked up): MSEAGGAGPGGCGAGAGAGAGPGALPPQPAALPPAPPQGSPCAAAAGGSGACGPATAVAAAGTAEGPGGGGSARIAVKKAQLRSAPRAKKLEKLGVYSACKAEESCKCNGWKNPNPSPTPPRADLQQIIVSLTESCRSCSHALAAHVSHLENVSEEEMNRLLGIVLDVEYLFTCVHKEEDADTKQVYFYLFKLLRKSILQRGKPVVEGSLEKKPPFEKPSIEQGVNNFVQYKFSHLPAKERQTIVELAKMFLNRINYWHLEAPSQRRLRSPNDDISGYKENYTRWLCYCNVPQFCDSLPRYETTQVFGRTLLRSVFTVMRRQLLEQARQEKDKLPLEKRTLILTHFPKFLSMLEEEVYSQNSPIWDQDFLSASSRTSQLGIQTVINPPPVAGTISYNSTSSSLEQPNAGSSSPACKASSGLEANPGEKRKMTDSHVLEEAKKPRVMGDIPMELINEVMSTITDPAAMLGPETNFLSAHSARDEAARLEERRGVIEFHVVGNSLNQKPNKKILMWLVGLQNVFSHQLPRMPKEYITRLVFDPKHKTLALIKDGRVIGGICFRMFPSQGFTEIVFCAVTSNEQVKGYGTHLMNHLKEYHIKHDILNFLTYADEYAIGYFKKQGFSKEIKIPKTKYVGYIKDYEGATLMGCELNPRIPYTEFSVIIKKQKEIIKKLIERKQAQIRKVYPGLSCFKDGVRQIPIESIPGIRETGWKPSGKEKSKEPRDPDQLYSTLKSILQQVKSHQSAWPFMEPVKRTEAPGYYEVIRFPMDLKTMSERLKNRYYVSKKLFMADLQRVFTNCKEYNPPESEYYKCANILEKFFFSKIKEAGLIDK

T1 sequence (Q09472 whole entry, the tested form may be a part): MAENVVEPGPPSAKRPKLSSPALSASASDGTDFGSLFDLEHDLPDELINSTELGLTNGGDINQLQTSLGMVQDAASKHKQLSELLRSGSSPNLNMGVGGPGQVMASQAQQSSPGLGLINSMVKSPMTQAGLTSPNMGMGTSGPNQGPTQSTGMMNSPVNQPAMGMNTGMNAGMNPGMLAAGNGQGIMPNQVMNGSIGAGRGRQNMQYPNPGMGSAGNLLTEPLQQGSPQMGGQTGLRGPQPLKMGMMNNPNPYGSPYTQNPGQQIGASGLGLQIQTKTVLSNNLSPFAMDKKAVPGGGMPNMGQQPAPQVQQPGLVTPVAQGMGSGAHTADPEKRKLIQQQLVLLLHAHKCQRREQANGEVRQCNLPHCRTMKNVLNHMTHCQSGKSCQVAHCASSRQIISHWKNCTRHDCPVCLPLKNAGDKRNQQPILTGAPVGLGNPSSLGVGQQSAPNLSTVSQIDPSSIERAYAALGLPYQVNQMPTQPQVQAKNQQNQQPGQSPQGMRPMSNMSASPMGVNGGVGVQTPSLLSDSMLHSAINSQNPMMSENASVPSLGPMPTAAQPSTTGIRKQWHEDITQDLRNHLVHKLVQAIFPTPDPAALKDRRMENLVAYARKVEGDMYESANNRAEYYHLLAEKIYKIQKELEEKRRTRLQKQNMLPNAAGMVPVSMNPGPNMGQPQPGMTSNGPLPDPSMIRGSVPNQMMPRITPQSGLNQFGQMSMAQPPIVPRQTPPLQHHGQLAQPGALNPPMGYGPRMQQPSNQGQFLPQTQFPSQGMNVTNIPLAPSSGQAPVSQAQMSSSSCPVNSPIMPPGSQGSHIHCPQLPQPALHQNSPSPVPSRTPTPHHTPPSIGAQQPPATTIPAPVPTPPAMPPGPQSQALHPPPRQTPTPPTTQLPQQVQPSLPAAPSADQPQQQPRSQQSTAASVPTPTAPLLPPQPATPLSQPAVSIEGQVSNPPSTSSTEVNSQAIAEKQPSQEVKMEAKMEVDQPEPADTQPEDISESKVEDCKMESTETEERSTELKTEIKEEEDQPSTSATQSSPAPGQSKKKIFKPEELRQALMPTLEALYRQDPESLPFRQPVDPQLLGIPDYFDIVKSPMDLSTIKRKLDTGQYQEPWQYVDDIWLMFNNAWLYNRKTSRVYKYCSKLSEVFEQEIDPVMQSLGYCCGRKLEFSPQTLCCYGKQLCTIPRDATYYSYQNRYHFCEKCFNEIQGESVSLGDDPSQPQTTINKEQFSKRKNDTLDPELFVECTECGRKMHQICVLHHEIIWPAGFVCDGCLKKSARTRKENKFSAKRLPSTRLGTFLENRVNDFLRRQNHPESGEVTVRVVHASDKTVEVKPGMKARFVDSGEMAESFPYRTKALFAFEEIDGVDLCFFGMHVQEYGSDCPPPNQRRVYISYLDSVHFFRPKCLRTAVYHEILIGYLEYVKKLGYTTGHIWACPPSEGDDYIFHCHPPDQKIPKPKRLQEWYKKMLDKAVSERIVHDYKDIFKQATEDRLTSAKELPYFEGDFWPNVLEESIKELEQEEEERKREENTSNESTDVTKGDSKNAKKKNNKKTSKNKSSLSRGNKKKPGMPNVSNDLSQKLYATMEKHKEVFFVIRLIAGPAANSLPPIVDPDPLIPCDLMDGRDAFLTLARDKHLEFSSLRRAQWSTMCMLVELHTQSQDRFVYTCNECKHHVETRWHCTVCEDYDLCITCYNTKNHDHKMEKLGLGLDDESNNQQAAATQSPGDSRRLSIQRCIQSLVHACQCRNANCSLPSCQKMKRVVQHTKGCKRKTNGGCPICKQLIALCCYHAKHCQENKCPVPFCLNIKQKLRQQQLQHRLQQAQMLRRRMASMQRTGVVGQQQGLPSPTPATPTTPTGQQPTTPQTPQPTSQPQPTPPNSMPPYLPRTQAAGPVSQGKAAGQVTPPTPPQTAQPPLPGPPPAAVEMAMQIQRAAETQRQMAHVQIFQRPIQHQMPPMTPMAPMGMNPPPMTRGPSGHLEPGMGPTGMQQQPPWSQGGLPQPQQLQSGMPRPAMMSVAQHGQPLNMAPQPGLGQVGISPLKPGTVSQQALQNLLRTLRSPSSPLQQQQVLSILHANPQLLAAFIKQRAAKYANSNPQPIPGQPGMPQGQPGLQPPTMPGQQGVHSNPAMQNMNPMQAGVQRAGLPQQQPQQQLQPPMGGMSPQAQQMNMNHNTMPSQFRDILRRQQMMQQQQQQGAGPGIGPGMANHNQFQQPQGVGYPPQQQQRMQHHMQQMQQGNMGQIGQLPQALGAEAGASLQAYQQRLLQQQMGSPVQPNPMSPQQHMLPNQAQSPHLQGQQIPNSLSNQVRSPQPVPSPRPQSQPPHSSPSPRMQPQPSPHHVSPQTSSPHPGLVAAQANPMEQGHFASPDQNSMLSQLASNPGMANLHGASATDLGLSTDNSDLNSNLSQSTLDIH
Histone acetyltransferase KAT2A (Homo sapiens), sequence (Q92830 2-837 limits assumed): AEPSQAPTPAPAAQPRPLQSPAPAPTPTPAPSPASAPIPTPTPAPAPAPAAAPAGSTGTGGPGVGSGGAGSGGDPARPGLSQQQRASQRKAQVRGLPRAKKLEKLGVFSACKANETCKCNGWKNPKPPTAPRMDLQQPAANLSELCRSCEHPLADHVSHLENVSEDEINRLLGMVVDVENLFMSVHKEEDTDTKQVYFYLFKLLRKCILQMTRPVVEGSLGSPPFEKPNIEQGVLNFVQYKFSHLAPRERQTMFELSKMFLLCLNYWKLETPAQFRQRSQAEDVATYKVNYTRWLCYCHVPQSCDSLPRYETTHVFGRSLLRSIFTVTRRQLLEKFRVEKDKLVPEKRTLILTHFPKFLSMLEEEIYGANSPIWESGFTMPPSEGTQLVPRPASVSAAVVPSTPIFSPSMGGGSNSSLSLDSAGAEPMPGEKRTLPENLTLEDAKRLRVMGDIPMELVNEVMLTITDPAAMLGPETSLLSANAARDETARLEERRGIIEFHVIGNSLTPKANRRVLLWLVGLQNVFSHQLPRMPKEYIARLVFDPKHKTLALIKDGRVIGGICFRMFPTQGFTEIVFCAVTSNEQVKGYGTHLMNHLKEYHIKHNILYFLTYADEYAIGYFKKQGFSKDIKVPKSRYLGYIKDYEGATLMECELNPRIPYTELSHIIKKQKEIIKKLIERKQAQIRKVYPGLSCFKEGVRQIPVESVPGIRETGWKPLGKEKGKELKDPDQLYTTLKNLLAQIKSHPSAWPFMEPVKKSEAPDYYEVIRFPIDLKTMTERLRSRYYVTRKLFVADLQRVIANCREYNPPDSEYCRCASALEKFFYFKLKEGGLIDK

Activity [1]: 70%
IC50 [3]: 5 µM
Activity [4]: 50%
Structure (SMILES): O=C1/C(=C/c2ccc(O)c(Br)c2)CCC/C1=C\c1ccc(O)c(Br)c1
Activity [2]: Active
Activity [5]: 30%
Activity [6]: > 50%

Activity [7]: inactive
Activity [8]: inactive
Structure (SMILES): COc1cc(/C=C/C(=O)CC(=O)/C=C/c2ccc(O)c(OC)c2)ccc1O

IC50 [3]: 46 µM
Structure (SMILES): O=C(/C=C(O)/C=C/c1ccc(O)c(O)c1)/C=C/c1ccc(O)c(O)c1

Activity [10]: 50%
IC50 [3]: 21 µM
Activity [11]: 38%
Activity [12]: 68%
Structure (SMILES): O=C(/C=C(O)/C=C/c1ccc(O)c(C(=O)O)c1)/C=C/c1ccc(O)c(C(=O)O)c1
Activity [9]: inactive

IC50 [3]: 33 µM
Structure (SMILES): O=C(/C=C(O)/C=C/c1ccc(O)c(Br)c1)/C=C/c1ccc(O)c(Br)c1

IC50 [3]: 168 µM
Structure (SMILES): O=C1/C(=C/c2ccc(O)c(C(=O)O)c2)CCC/C1=C\c1ccc(O)c(C(=O)O)c1

IC50 [3]: 233 µM
Structure (SMILES): O=C1/C(=C/c2ccc(O)c(O)c2)CCC/C1=C\c1ccc(O)c(O)c1

IC50 [3]: 111 µM
Structure (SMILES): COc1cc(/C=C2\CCC/C(=C\c3ccc(O)c(OC)c3)C2=O)ccc1O [CYCLOVALONE]
